Test results taken from ChEMBL document CHEMBL4393712, “Discovery of chalcone-modified estradiol analogs as antitumour agents that Inhibit tumour angiogenesis and epithelial to mesenchymal transition” (Eur J Med Chem, 2019).
Activity calls are given as the source filed them. The calls are words filed in the database; no cut-off is given here.

Columns and labels:
[1] = Toxicity in nude mouse xenografted with human MCF7 cells assessed as effect on spleen morphological changes at 22.5 to 45 mg/kg/day, ip administered for 21 days by HE staining analysis; type: organism-based; conditions: in vivo, 504 h
HEK293 = test: Cytotoxicity against human HEK293 cells measured after 48 to 72 hrs by MTT assay; type: cell-based
Outline: (§1)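 Cells seeded at 3 × 10^3 per well in 96-well plates, incubated overnight, then given fresh medium with a range of drug concentrations for 48 h or 72 h. MTT added (final 500 µg/mL) for 4 h, formazan dissolved in DMSO, absorbance at 570 nm; IC50 derived. Mean ± SD of 3 independent tests.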

A549 = test: Antitumour activity against human A549 cells assessed as cell growth inhibition measured after 72 hrs by SRB assay; type: functional, cell-based; conditions: A549, 72 h
Outline: (§2)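 Exponentially growing cells trypsinized, seeded at 5 × 10^4 cells/mL in 96-well plates, cultured overnight, then exposed to compounds for 72 h. Cells fixed with 10% TCA 1 h, stained with SRB 15 min, dye dissolved in Tris-HCl, absorbance read; 50% growth-inhibitory concentration calculated.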

HUVEC [2] = test: Antimigratory activity against HUVEC at 2 to 10 uM measured after 48 hrs by wound healing assay; type: functional, cell-based; conditions: Homo sapiens
Outline: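 Cells seeded in 6-well plates, monolayer scratched with pipette tip, washed twice, kept in medium with 2% FBS. Gaps imaged, then drug added (0, 2 or 10 µM for HUVEC and MCF-7); gaps re-imaged after 48 h and migration rate calculated. Three independent experiments; one-way ANOVA.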

[3] = Toxicity in nude mouse xenografted with human MCF7 cells assessed as liver edema at 22.5 to 45 mg/kg/day, ip administered for 21 days by HE staining analysis; type: organism-based; conditions: in vivo, 504 h
HUVEC [4] = test: Cytotoxicity against HUVEC assessed as reduction in cell viability measured after 48 to 72 hrs by MTT assay; type: cell-based; conditions: human; outline: as §1
[5] = Toxicity in nude mouse xenografted with human MCF7 cells assessed as effect on kidney morphological changes at 22.5 to 45 mg/kg/day, ip administered for 21 days by HE staining analysis; type: organism-based; conditions: in vivo, 504 h
HUVEC [6] = test: Reduction in SHC expression in HUVEC at 2 to 10 uM after 48 hrs by Western blot analysis; type: functional, cell-based; conditions: Homo sapiens
Outline: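 HUVECs grown in RPMI 1640 with 10% FBS, 37 °C, 5% CO2; treated with no drug, 2 or 10 µM for 48 h. Lysed in RIPA with protease/phosphatase inhibitors on ice 30 min, protein by BCA, 8% SDS-PAGE, PVDF transfer, milk block, primary antibody overnight 4 °C, secondary 2 h RT; ECL detection, densitometry. Probed VEGF-R, FAK, p-FAK, SHC.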

MCF7 [7] = test: Inhibition of epithelial-mesenchymal transition in human MCF7 cells assessed as decrease in N-cadherin expression level at 2 to 10 uM after 48 hrs by Western blot analysis; type: functional, cell-based
Outline: (§3)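 MCF-7 cells in RPMI 1640 with 10% FBS, 37 °C, 5% CO2, exposed to no drug, 2 or 10 µM for 48 h. RIPA lysates, BCA quantitation, 8% SDS-PAGE, PVDF transfer, primary antibodies overnight 4 °C, secondary 2 h RT, ECL and densitometry for ZO-1, E-cadherin, N-cadherin, vimentin. Mean ± SD of 3 independent tests.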

MCF7 [8] = test: Inhibition of epithelial-mesenchymal transition in human MCF7 cells assessed as decrease in vimentin expression level at 2 to 10 uM after 48 hrs by Western blot analysis; type: functional, cell-based; outline: as §3
[9] = Hepatotoxicity in nude mouse xenografted with human MCF7 cells assessed as slight increase in serum alanine transaminase level at 22.5 to 45 mg/kg/day, ip administered for 21 days by biochemical automatic analyzer; type: toxicity, organism-based; conditions: in vivo, 504 h
ECa-109 cell line = test: Antitumour activity against human EC109 cells assessed as cell growth inhibition measured after 72 hrs by SRB assay; type: functional, cell-based; conditions: ECa-109, 72 h; outline: as §2

IC50 (A549): 23.2 µM
Structure (SMILES): COc1cc2c(cc1O)CC[C@@H]1[C@@H]2CC[C@]2(C)C(=O)/C(=C/c3ccc(Cl)cc3)C[C@@H]12
Activity [1]: Non-Toxic | IC50 (HEK293): > 100 µM | Activity (HUVEC [2]): Active | Activity [3]: Toxic | Activity (HUVEC [4]): Toxic | Activity [5]: Non-Toxic | inhibition (HUVEC [6]): Active | inhibition (MCF7 [7]): Active | inhibition (MCF7 [8]): Active | Activity [9]: Toxic | IC50 (ECa-109 cell line): 14.7 µM
